Source: PubChem
Most compounds without a hit are left out; they make up all but 1.4% or so of the library.
APOBEC3A inh: blocks human APOBEC3A ssDNA deamination; recombinant A3A, FAM/TAMRA ssDNA deamination fluorescence; 330,000 tested, 0.41% active; inhibition, % at 20 µM;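 active = at least 40% inhibition at 20 µM here, with at most 30% in a related deaminase screen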;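 also: plate controls were A3A with DMSO for no effect and wells lacking A3A enzyme for full effect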
Target sequence (P31941 whole entry, looked up): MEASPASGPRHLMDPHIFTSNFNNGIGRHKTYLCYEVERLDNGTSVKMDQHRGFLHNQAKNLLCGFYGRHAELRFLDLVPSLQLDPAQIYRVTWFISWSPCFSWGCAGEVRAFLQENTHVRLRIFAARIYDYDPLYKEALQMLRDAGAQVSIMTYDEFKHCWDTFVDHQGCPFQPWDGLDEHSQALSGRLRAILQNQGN
CXCR6 block: CXCR6 (human) receptor inhibition; O00574; 360,000 tested, 0.36% active; AID 602244; inhibition, % at 20 µM; CHO-K1 PathHunter CXCR6 beta-arrestin, luminescence; in the data active = inhibition above about 34%, passing the limit was not always enough;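 also: antagonist mode with CXCL16 agonist at 10 nM final; 0% = 10 nM CXCL16 with DMSO and 100% = unstimulated wells without agonist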
Target sequence (O00574 whole entry, looked up): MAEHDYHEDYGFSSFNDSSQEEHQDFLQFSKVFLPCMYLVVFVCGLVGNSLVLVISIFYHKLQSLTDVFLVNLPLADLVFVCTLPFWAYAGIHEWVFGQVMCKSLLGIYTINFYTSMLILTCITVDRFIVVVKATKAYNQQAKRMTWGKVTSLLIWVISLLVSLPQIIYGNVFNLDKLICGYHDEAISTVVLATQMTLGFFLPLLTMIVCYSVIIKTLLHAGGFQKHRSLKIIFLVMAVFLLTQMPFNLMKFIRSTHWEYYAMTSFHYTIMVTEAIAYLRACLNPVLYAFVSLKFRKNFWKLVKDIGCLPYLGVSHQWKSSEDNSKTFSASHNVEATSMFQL
A3G deaminase: blocks human APOBEC3G single-stranded DNA deamination. Q9HC16. recombinant A3G, ssDNA deamination FAM/TAMRA fluorescence. inhibition, % at 20 µM. 330,000 tested, 0.28% active. AID 493012;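 active = inhibition of at least 40% at 20 µM, with no more than 30% in the related APOBEC3A deaminase screen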;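 also: plate controls were DMSO wells with A3G for no effect and wells lacking A3G enzyme for full effect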
APJ antag: APJ receptor antagonism; P35414; CHO-K1 APJ beta-arrestin complementation, luminescence; inhibition, % at 20 µM; 330,000 tested, 0.32% active; AID 2521;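 active = inhibition above about 40% at 20 µM, limit read from the data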;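 also: cells challenged with 10 nM apelin-13 agonist together with compound; plate controls were apelin-13 plus DMSO wells for no effect and DMSO wells lacking apelin-13 for full effect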
APJ agonist: APJ receptor agonism. P35414. CHO-K1 APJ PathHunter beta-arrestin, luminescence; 0% DMSO wells, 100% apelin. activation, % at 20 µM. 330,000 tested, 0.11% active. AID 2520;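 active = activation more than six SD over the plate average, tested at 20 µM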;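 also: 0% = DMSO alone and 100% = apelin-13 at 10 nM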
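Test system – PathHunter CHO-K1 APJ (AGTRL-1) beta-arrestin reporter cells · Input – 1000 cells/well · Compound – single test compound dose, 20 µM final, 1% DMSO · Times – compound stimulation 90 min at 25 °C, detection 60 min · Technique – beta-gal luminescence · Read-out basis – APJ–arrestin association signal · Control set – negative DMSO alone, positive Apelin-13 at 10 nM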
CCR6 antag: CCR6 (human) receptor antagonism. P51684. CHO-K1 CCR6 PathHunter beta-arrestin, luminescence, CCL20-stimulated. inhibition, % at 20 µM. 340,000 tested, 0.49% active. AID 493098;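 active = compounds whose inhibition of the agonist-driven luminescence signal at 20 µM reaches about 50%, limit read from the data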;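 also: cells stimulated with CCL20 at 14 nM final; plate controls were DMSO with CCL20 for no effect and DMSO without agonist for full effect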
APOBEC3G confirm: APOBEC3G (human) deaminase inhibition, confirmed; shares compounds with A3G deaminase; recombinant A3G ssDNA deaminase, UDG/FAM-TAMRA fluorescence; inhibition, % at 20 µM; 890 tested, 72% active; AID 493152;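 active = inhibition reaching a set limit in any replicate at 20 µM, the limit being 80% of the first screen's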
UDG ctr A3G: inhibits E. coli UDG, flagging false APOBEC3G inhibitors. AID 504715. shares compounds with A3G deaminase. inhibition, % at 20 µM. 710 tested, under 10 active. UDG counterscreen, FAM/TAMRA oligo fluorescence;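 active = compounds giving 40% or more inhibition at 20 µM in any one of the three replicates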;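 also: plate controls were DMSO wells with UDG and oligo for no effect and DMSO wells lacking both for full effect; inhibitors lower the FAM signal released by uracil excision and alkaline cleavage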
* = called active by the depositor; . = not tested or not shown.

SMILES	APOBEC3A inh	CXCR6 block	A3G deaminase	APJ antag	APJ agonist	CCR6 antag	APOBEC3G confirm	UDG ctr A3G
O=C(Cn1c(=O)oc2cc(S(=O)(=O)N3CCCC3)ccc21)Nc1ccccn1	.	6.6	.	.	.	.	.	.
C=CCNC(=O)NC(=O)COC(=O)[C@H](C)NS(=O)(=O)c1c(C)c(C)cc(C)c1C	-3.4	1.9	-3.1	-4.9	1.1	2.0	.	.
CCc1c(C)sc(NC(=O)Cn2nc(C)c([N+](=O)[O-])c2C)c1C(N)=O	0.4	-6.4	52.3*	2.6	-4.1	-16.3	24.2*	-3.6
O=C(Nc1ccc(N2CCOCC2)cc1)C1CCN(S(=O)(=O)c2ccc3c(c2)OCCO3)CC1	-1.2	8.3	-12.5	6.8	-2.1	6.6	.	.
CNC(=O)c1nn(C)c(=O)[nH]c1=O	.	-0.4	.	.	.	8.8	.	.
COC(=O)c1cc(=O)nc2sc(-c3ccc(F)cc3)nn12	5.7	5.5	42.3*	-10.8	-2.6	-2.5	33.7*	-3.1
CN(C)C1CN(Cc2cn(Cc3ccc(Cl)cc3)nn2)S(=O)(=O)C1 (stereo unspecified)	.	-5.1	.	.	.	.	.	.
Cc1cccc(-c2n[nH]c(=S)n2/N=C/c2ccco2)c1	-6.8	2.0	47.0*	22.3	-2.9	-0.1	79.1*	3.1
CCN1C(=NCc2cc(OC)c(OC)c(OC)c2)N[C@@H](c2cccc(C(F)(F)F)c2)C(C(=O)OC)=C1C	4.8	6.3	-3.1	12.1	-2.9	3.6	.	.
CCn1c(N)c(C(=O)NC)sc1=S	2.3	11.2	59.3*	19.5	5.5	-0.6	24.4	.
Cc1cc(S(=O)(=O)N(Cc2ccccn2)Cc2ccco2)ccc1-n1cnnn1	1.6	-1.0	50.3*	-11.5	-1.1	5.1	0.7	.
COC(=O)C(Cc1ccccc1)NC(=O)CCc1c[nH]c2ccccc12 (stereo unspecified)	-7.0	4.4	-10.8	-5.9	1.9	-2.8	.	.
CC(C)C(C(=O)Nc1nccs1)c1ccccc1 (stereo unspecified)	2.9	-13.0	48.1*	2.0	-0.6	-4.0	0.0	.
CC(Cc1c[nH]c2ccccc12)C(=O)O (stereo unspecified)	4.1	-0.5	40.2*	-12.3	-4.1	7.1	44.7*	.
Cc1nc2[nH]c(=S)[nH]c2cc1Br	-2.2	0.5	47.1*	5.7	0.3	-6.3	82.5*	1.8
CCc1c(C)[nH]c2ccc(OC)cc2c1=S	-4.1	9.3	44.0*	-1.3	-4.7	9.6	7.5	-1.9
O=C(Nc1ccc(-c2cn3ccsc3n2)cc1)C1CCCC1	9.6	-2.0	2.8	-1.6	5.6	-1.1	.	.
O=C(c1ccc(NS(=O)(=O)c2ccc(F)cc2)cc1)N1CCCCCC1	0.4	-5.2	-4.9	7.3	-0.2	-2.6	.	.
CCOC(=O)c1c(NC(=O)CSc2nnnn2-c2ccc(OC)cc2)sc(C)c1C	-0.9	1.4	45.3*	36.1	-8.5	14.7	77.4*	-3.2
Cc1cc2c(=O)[nH]c(N)nc2[nH]1	.	-4.8	.	.	.	.	.	.
O=[N+]([O-])c1ccc(Cl)c(/C=N/n2c(-c3ccncc3)n[nH]c2=S)c1	0.1	0.3	48.0*	-23.3	5.2	11.1	57.2*	-5.9
Cc1cc(Cl)ccc1OCC(=O)OCC(=O)c1c(N)n(C)c(=O)n(C)c1=O	-4.9	1.2	-9.1	13.1	-1.3	3.2	.	.
CCOc1ccc(NC(=S)NNc2ccnc3cc(Cl)ccc23)cc1	-3.2	3.4	-10.7	-3.5	6.1	13.3	.	.
COC(=O)c1ccc(NC(=O)CSc2ccccc2)cc1	1.8	1.3	4.1	-19.2	-2.8	11.5	.	.
O=c1[nH][nH]c2c1[C@H](c1ccc(Cl)cc1)O[C@H](C1CCCCC1)C2	.	0.4	.	.	.	.	.	.
COc1ccc(-c2nc(CN3CCC(C(=O)NCC4CCCO4)CC3)c(C)o2)cc1OC (stereo unspecified)	-6.4	-14.9	-7.5	-1.6	-4.0	8.7	.	.
CCOC(=O)c1c(-c2cccs2)csc1NC(=O)c1ccco1	-0.5	-5.0	-4.3	20.4	0.6	-17.4	.	.
